ChEMBL document CHEMBL1154678, “beta-Lactams derived from a carbapenem chiron are selective inhibitors of human fatty acid amide hydrolase versus human monoacylglycerol lipase” (J Med Chem, 2009)

B1: Fatty-acid amide hydrolase 1 (Homo sapiens), O00519 (protein)
chain: MVQYELWAALPGASGVALACCFVAAAVALRWSGRRTARGAVVRARQRQRAGLENMDRAAQRFRLQNPDLDSEALLALPLPQLVQKLHSRELAPEAVLFTYVGKAWEVNKGTNCVTSYLADCETQLSQAPRQGLLYGVPVSLKECFTYKGQDSTLGLSLNEGVPAECDSVVVHVLKLQGAVPFVHTNVPQSMFSYDCSNPLFGQTVNPWKSSKSPGGSSGGEGALIGSGGSPLGLGTDIGGSIRFPSSFCGICGLKPTGNRLSKSGLKGCVYGQEAVRLSVGPMARDVESLALCLRALLCEDMFRLDPTVPPLPFREEVYTSSQPLRVGYYETDNYTMPSPAMRRAVLETKQSLEAAGHTLVPFLPSNIPHALETLSTGGLFSDGGHTFLQNFKGDFVDPCLGDLVSILKLPQWLKGLLAFLVKPLLPRLSAFLSNMKSRSAGKLWELQHEIEVYRKTVIAQWRALDLDVVLTPMLAPALDLNAPGRATGAVSYTMLYNCLDFPAGVVPVTTVTAEDEAQMEHYRGYFGDIWDKMLQKGMKKSVGLPVAVQCVALPWQEELCLRFMREVERLMTPEKQSS

How the values were obtained:
[1] = biological target: T1, Fatty-acid amide hydrolase 1 (Homo sapiens, UniProt O00519); test: Inhibition of human recombinant FAAH using [3H]anandamide by competitive hydrolysis assay
T1 sequence (O00519 whole entry): B1 chain
Procedure, shortened: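 Compounds were added in DMSO, with DMSO alone as control, plus [3H]-AEA at 2 μM final, 37 °C for 10 min. The reaction was stopped on ice with cold chloroform/methanol (1:1), and the aqueous phase was counted by LSC with the buffer-only blank subtracted. IC50 is the mean of three independent experiments.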

[2] = biological target: T2, Monoglyceride lipase (Homo sapiens) (UniProt Q99685); test: Inhibition of human recombinant MGL using 2-oleoylglycerol at 100 uM by competitive hydrolysis assay
T2 sequence (whole entry): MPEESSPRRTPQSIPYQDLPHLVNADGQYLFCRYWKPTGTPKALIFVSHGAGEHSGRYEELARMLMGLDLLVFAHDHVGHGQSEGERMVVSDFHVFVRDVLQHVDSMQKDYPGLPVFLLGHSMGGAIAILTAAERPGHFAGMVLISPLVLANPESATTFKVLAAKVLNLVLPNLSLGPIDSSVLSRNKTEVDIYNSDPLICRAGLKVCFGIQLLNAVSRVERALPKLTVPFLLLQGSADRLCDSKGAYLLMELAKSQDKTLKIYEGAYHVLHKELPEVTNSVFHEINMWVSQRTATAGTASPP

[3] = biological target: T2, Monoglyceride lipase (Homo sapiens); test: Inhibition of human recombinant MGL using 2-oleoylglycerol at 1 uM by competitive hydrolysis assay
Monoglyceride lipase = biological target: T3, Monoglyceride lipase (Homo sapiens, UniProt Q99685); test: Inhibition of human recombinant MGL using 2-oleoylglycerol by competitive hydrolysis assay
T3 sequence (Q99685 whole entry): T2 sequence (whole entry)
Procedure, shortened: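 Compounds were added in DMSO, with DMSO as control, plus [3H]-2-oleoylglycerol at 2 μM final, 37 °C for 10 min. Ice-cold chloroform/methanol (1:1) quench, and the methanol/buffer phase was counted by LSC with the blank subtracted. Results are means of three independent assays.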

[4] = substrate: C=CCCC(=O)N1C[C@@H]([C@@H](C)OC(=O)CCCc2ccccc2)C1=O; test: Hydrolytic activity of human recombinant FAAH at 45 nM by liquid scintillation counting
[5] = substrate: C=CCCC(=O)N1C[C@@H]([C@@H](C)OC(=O)CCCc2ccccc2)C1=O; test: Hydrolytic activity of human recombinant FAAH at 15 nM by liquid scintillation counting

Molecule | IC50 [1] [nM] | inhibition [2] [%] | inhibition [3] [%] | IC50 (Monoglyceride lipase) [nM] | IC50 (Monoglyceride lipase; read-out: IC50) [nM] | Vmax [4] [nmol/min/mg] | Vmax [5] [nmol/min/mg]
C[C@@H](OC(=O)CCc1ccccc1)[C@@H]1CN(C(=O)CCCc2ccccc2)C1=O | 57 | 54 | – | – | – | – | –
CC(=O)O[C@@H]1[C@@H]([C@@H](C)OC(=O)Cc2ccc(-c3ccccc3)cc2)C(=O)N1C(=O)CCCc1ccccc1 | 708 | 100 | 0 | – | – | – | –
C=CCCCC(=O)O[C@H](C)[C@@H]1CN(C(=O)CCC=C)C1=O | 32 | 8 | – | 4720 | 4720 | – | –
C=CCCC(=O)O[C@H](C)[C@@H]1CN(C(=O)CCC=C)C1=O | 98 | 99 | – | – | 23300 | – | –
CC(=O)O[C@@H]1[C@@H]([C@@H](C)OC(=O)CCc2ccccc2)C(=O)N1C(=O)CCCc1ccccc1 | 5120 | 100 | 0 | – | – | – | –
C=CCCCC(=O)N1C[C@@H]([C@@H](C)OC(=O)CCCc2ccccc2)C1=O | 10 | 85 | – | – | 8510 | – | –
C=CCCC(=O)N1C[C@@H]([C@@H](C)OC(=O)CCCc2ccccc2)C1=O | 5 | 89 | – | – | 4060 | – | –
C=CCCC(=O)N1C(=O)[C@H]([C@@H](C)O)[C@H]1OC(C)=O | 537000 | 16 | – | – | – | – | –
C[C@@H](OC(=O)Cc1ccc(-c2ccccc2)cc1)[C@@H]1CN(C(=O)CCCc2ccccc2)C1=O | 32 | 0 | – | – | – | – | –
CC(=O)O[C@@H]1[C@@H]([C@@H](C)OC(=O)CCc2ccccc2)C(=O)N1C(=O)CCc1ccccc1 | 2020 | 100 | 0 | – | – | – | –
C[C@@H](OC(=O)CCCCc1ccccc1)[C@@H]1CN(C(=O)CCc2ccccc2)C1=O | 91 | 100 | 0 | – | – | – | –
C=CCCC(=O)N1C[C@@H]([C@@H](C)O)C1=O | 7900 | 89 | 8 | – | – | – | –
C[C@@H](OC(=O)Cc1ccc(-c2ccccc2)cc1)[C@@H]1CNC1=O | 6500 | 16 | – | – | – | – | –
C=CCCCC(=O)N1C[C@@H]([C@@H](C)OC(=O)Cc2ccc(-c3ccccc3)cc2)C1=O | 14 | 67 | – | – | 14600 | – | –
CC(=O)O[C@@H]1[C@@H]([C@@H](C)OC(=O)Cc2ccc(-c3ccccc3)cc2)C(=O)N1C(=O)CCc1ccccc1 | 826 | 66 | – | – | – | – | –
C[C@@H](OC(=O)CCCc1ccccc1)[C@@H]1CN(C(=O)CCCc2ccccc2)C1=O | 30 | 100 | 0 | – | – | – | –
C[C@@H](OC(=O)Cc1ccc(-c2ccccc2)cc1)[C@@H]1CN(C(=O)CCCCc2ccccc2)C1=O | 236 | 25 | – | – | – | – | –
CC(=O)O[C@@H]1[C@@H]([C@@H](C)OC(=O)CCCc2ccccc2)C(=O)N1C(=O)CCCc1ccccc1 | 3120 | 100 | 0 | – | – | – | –
C[C@@H](OC(=O)CCCc1ccccc1)[C@@H]1CN(C(=O)CCCCc2ccccc2)C1=O | 449 | 39 | – | – | – | – | –
C=CCCC(=O)O[C@H](C)[C@H]1C(=O)N(C(=O)CCC=C)[C@@H]1OC(C)=O | 1900 | 99 | 33 | – | 133000 | – | –
C[C@@H](O)[C@@H]1CN(C(=O)CCc2ccccc2)C1=O | 409000 | 8 | – | – | – | – | –
C[C@@H](OC(=O)CCCc1ccccc1)[C@@H]1CN(C(=O)CCc2ccccc2)C1=O | 49 | 100 | 0 | – | – | – | –
CC(=O)O[C@@H]1[C@@H]([C@@H](C)O)C(=O)N1C(=O)CCCc1ccccc1 | 183000 | 61 | – | – | – | – | –
C[C@@H](OC(=O)CCCCc1ccccc1)[C@@H]1CN(C(=O)CCCc2ccccc2)C1=O | 45 | 59 | – | – | – | – | –
C[C@@H](OC(=O)CCc1ccccc1)[C@@H]1CN(C(=O)CCc2ccccc2)C1=O | 157 | 100 | 0 | – | – | – | –
CC(=O)O[C@@H]1[C@@H]([C@@H](C)O)C(=O)N1C(=O)CCc1ccccc1 | 224000 | 48 | – | – | – | – | –
C[C@@H](OC(=O)Cc1ccc(-c2ccccc2)cc1)[C@@H]1CN(C(=O)CCc2ccccc2)C1=O | 50 | 31 | – | – | – | – | –
CC(=O)O[C@@H]1[C@@H]([C@@H](C)OC(=O)CCCc2ccccc2)C(=O)N1C(=O)CCc1ccccc1 | 960 | 100 | 0 | – | – | – | –
C=CCCC(=O)N1C[C@@H]([C@@H](C)OC(=O)Cc2ccc(-c3ccccc3)cc2)C1=O | 12 | 91 | – | – | 1840 | – | –
B1 | – | – | – | – | – | 11.9 | 12.8
